# Screens as filed in PubChem BioAssay.
# GSK3A inh – human GSK-3 alpha kinase inhibition | P49840 | ADP-Glo luminescence, 60 min | inhibition, % at 10 µM | actives 0.1% (n = 320,000) | AID 2650;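 active = more than half of replicates show inhibition above 20%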;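 note: GST-tagged GSK-3 alpha with peptide substrate and 25 µM ATP; 0% = DMSO neutral wells and 100% = GW8510 positive control wells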
# Target sequence (P49840 whole entry, looked up): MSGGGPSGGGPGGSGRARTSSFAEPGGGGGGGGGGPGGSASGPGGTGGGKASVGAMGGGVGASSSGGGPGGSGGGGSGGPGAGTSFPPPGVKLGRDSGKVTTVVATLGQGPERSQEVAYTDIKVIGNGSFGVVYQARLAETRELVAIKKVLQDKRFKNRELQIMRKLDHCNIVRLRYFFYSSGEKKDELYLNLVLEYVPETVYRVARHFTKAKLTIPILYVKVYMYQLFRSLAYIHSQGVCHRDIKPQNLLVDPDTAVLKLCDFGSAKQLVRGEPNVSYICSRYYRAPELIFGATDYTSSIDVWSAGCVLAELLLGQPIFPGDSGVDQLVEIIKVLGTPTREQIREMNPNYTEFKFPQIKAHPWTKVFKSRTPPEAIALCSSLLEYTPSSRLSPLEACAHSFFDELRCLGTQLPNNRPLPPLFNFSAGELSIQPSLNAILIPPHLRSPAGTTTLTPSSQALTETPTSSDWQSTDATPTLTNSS
# STK33 kinase inh – inhibitors of human STK33 kinase; Q9BYT3; purified STK33, MBP phosphorylation, ADP-Glo luminescence; inhibition, % at 10 µM; actives 0.073% (n = 320,000); AID 2661;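 active = inhibition at or above 25%, using the most active replicate where run in duplicate; inactive = inhibition below 25%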
# DYRK1A inh – blocks rat Dyrk1A kinase activity; inhibition, % at 12.5 µM; ADP-Glo luminescence, NFATc1 peptide; AID 504441; Q63470; actives 0.43% (n = 310,000); in the data active = inhibition above about 50%;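 note: plate controls were vehicle with enzyme for no effect and no enzyme for full effect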
# GSK3beta inhib – inhibitors of human GSK3beta kinase; AID 2097; GST-GSK3beta kinase, ADP-Glo luminescence, 60 min; hits give low values; P49841; actives 0.038% (n = 300,000); activity score (negative = inhibition), % at 10 µM;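 active = more than half of replicate wells score below -50%, meaning over 50% inhibition versus plate controls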;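 note: 0% = median DMSO wells and -100% = median GW8510 positive control wells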
#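 Assay system: GST-fused GSK3beta enzyme, cell-free / Medium: Tris pH 7.5 buffer with MgCl2, DTT, BSA, heparin / Also added: peptide substrate plus 25 µM ATP (final) / Compound: 10 µM single point / Timing: kinase reaction with compound 60 min at room temperature / Detection: ADP-Glo luminescence / Benchmarks: DMSO neutral wells and GW8510 at 20 µM as positive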
# ADP-Glo artifact – ADP-Glo luciferase interference, Dyrk1A counter-screen; shares compounds with DYRK1A inh; ADP-Glo luciferase artifact assay, no Dyrk1A, luminescence; AC50, µM (titrated, usually from 12 µM), without a hit: at the top dose activity change, negative = inhibition; 1,300 tested, under 10 active; AID 588348;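 active = fitted half-maximal dose AC50 no more than ten times the top valid tested dose, with luminescence dropping as dose rises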
# Numbers without * were called inactive; nt = no result shown; ! = a repeat was not active. Shown is part of a subset that was picked to be rich in hits.
SMILES,GSK3A inh,STK33 kinase inh,DYRK1A inh,GSK3beta inhib,ADP-Glo artifact
O=C(c1ccc(Cl)c(Cl)c1)N1CCC(=O)N(C(COCc2cccc(C(F)(F)F)c2)Cc2ccccc2)CC1 (configuration not stated),-2,0,53*,3,6%
COc1cc(/C=C2\SC(=S)N(NC(=O)c3cccc(O)c3)C2=O)ccc1O,2,0,61*,-9,5%
Cc1c(CN(C)C)c2c(n1Cc1ccccc1)C(=O)c1ccc(Br)cc1-2,-1,-1,-6,-5,nt
COc1cc(/C=C2\SC(=Nc3ccccc3)NC2=O)cc(Cl)c1O,7,7,51*,-4,10%
CC(=O)N1c2ccc(S(=O)(=O)NCC3CCC(C(=O)NC4CCCCC4)CC3)cc2CC1C (configuration not stated),-1,-1,nt,-4,nt
NS(=O)(=O)c1ccc(-c2ccc(/C=C3\NC(=S)NC3=O)o2)cc1,4,-1,75*,-28,9%
CC(C)C[C@H]1COCCS(=O)(=O)N1Cc1ccc(Cl)c(Cl)c1,1,-1,51*,-2,8%
O=c1n(-c2ccccc2)c(=O)n2n1CC(O)C2,1,-1,-3,1,nt
CN(Cc1c(C(=O)N/N=C/c2ccc(O)cc2)nnn1-c1nonc1N)c1ccccc1,75*,6,37,2,nt
COc1ccc(-c2nnc3ccc(SC(C(C)=O)C(C)=O)nn23)cc1OC,1,-1,5,3,nt
CCc1c(O)nc(SCC(=O)Nc2nc3ccccc3s2)n(-c2ccccc2)c1=O,-4,3,nt,1,nt
O=C(O)c1cc2c(s1)-c1ccccc1CC2,-2,1,nt,3,nt
C=CC(=O)Nc1cccc(Nc2nc(N[C@H]3CC[C@H](N(C)C)CC3)nc3c2ncn3C(C)C)c1,nt,nt,88*,nt,nt
COCCN=C1N[C@@H](c2cccc(C(F)(F)F)c2)C(C(=O)OC)=C(C)N1Cc1ccccc1,5,0,57*,-2,8%
CC(C)NC(=O)c1ccc2c(c1)N(Cc1ccccc1)C(=O)C(C)(C)O2,0,-2,7,-17,nt
Cc1occc1C(=O)/C(C#N)=C/c1ccc(O)c(Br)c1,-1,4,67*,1,7%
N#C/C(=C\c1cc(Cl)cc(Cl)c1O)C(=O)NC1CCCCC1,0,1,17,nt,nt
COc1cccc(C(=O)Nc2ccc(F)c(F)c2F)c1,-1,-1,51*,1,8%
COc1ccc(C2CC(c3ccccc3)=NN2C(=O)COC(=O)c2nc3nccc(C)n3n2)cc1 (configuration not stated),0,-2,-5,-1,nt
O=C(CSc1nncn1-c1cccnc1)Nc1cccc(C(F)(F)F)c1,0,1,-4,-1,nt
COc1ccc(Nc2nc(-c3ccccc3O)nc3ccccc23)cc1,-3,4,-2,-4,nt
Cc1ccc(N2CCN(c3ccc(NC(=O)CCC(=O)O)cc3)CC2)cc1,0,0,-2,0,nt
Cc1sc(NC(=O)CSc2nnc(N)s2)c(C#N)c1C,-1,0,-5,-2,nt
Cc1cc(NCCCN2CCOCC2)n2ncc(-c3ccc(Cl)cc3)c2n1,0,2,-1,4,nt
O=C(NNC(=O)c1ccccc1[N+](=O)[O-])c1csc(N2CCOCC2)n1,0,-1,8,nt,nt
SMILES,GSK3A inh,STK33 kinase inh,DYRK1A inh,GSK3beta inhib,ADP-Glo artifact
CC(C)Cn1nc(NC(=O)c2cccs2)c2cc3ccccc3nc21,-8,-1,14,-8,nt
CCC(=O)NC(=S)Nc1cc(C(=O)O)ccc1OC,8,0,-1,-5,nt
COc1ccc(N/C=C2\C(=O)CCc3c2oc2cc(Cl)c(O)c(Cl)c32)cc1,-2,2,55*,0,9%
O=C1c2cc(O)cc(O)c2C(=O)c2c1cc(O)c([C@@H](CO)CCO)c2O,15,12,24,-6,nt
NC(N)=NC(=O)c1nc(Cl)c(N2CCCCCC2)nc1N,4,0,11,nt,nt
c1cncc(-c2nc(NCCCn3ccnc3)c3ccccc3n2)c1,71*,12,75*,-55*,9%
O=C1C(C=Nc2ccccc2)=C(O)c2ccccc21,1,9,40,-4,nt
c1cncc(-c2nc(NCc3ccco3)c3ccccc3n2)c1,11,5,53*,-3,10%
COc1ccc(-c2csc3ncnc(Sc4nnnn4C)c23)cc1,0,1,50*,nt,10%
COc1ccc2nc(-n3c(O)c(C4=c5ccccc5=NC4=O)[nH]c3=S)sc2c1,5,2,63*,1,8%
COc1ccc(CNC(=O)C(C)Cc2ccccc2)cc1O (configuration not stated),-4,0,12,0,nt
CCCCCCN1C=CC(=C2C(=O)c3ccccc3C2=O)C=C1,-3,-1,4,-5,nt
O=C1C(=O)c2ccccc2C(O)=C1CC=C(Cl)Cl,nt,nt,66*,nt,8%
COc1cc(C=C2C(=O)c3ccccc3C2=O)ccc1O,10,10,97*,-1,5%
CC1=C(C(=O)OCc2ccc3c(c2)OCO3)C(c2ccc(F)cc2)NC(=O)N1 (configuration not stated),51*,7,70*,-22,8%
O=C1NC(=O)/C(=C\c2ccc(O)cc2O)S1,24,36*,85*,-13,8%
O=c1cc[nH]c2c1ccc1c(=O)cc[nH]c12,2,5,1,0,nt
CCCCNc1nc(N)nc(-c2cc(Cl)ccc2O)n1,6,2,5,1,nt
Nc1[nH]n2c(=O)cc(-c3ccccc3)nc2c1N=Nc1ccc(S(N)(=O)=O)cc1,3,0,64*,-1,7%
COc1ccc2c(c1)c(=O)oc1c(C)c(OCc3ccc(C(=O)O)cc3)ccc12,1,0,3,-4,nt
N=C1/C(=C\c2ccc(-c3cccc(C(=O)O)c3)o2)C(=O)N=C2SC=C(c3ccccc3)N12,2,3,61*,0,8%
CN1CCc2c(sc3nc(NN)n(Cc4ccccc4)c(=O)c23)C1,2,0,18,1,nt
CC(NC(=O)c1ccc2c(c1)OCO2)C(c1cccs1)N1CCN(c2ccccc2)CC1 (configuration not stated),2,0,2,0,nt
COc1ccc(CC(=O)N/N=C\c2cc(Br)c(O)c(Br)c2)cc1,7,-1,4,6,nt
CC(=O)Oc1ccc2occ(C(=O)c3ccccc3)c2c1,13,0,nt,0,nt
O=[N+]([O-])c1cc(/C=N/O)ccc1Oc1ccccc1Cl,65*,4,61*,-52*,9%
C=CCn1c(SCC(=O)Nc2nc3ccccc3s2)nc(O)c(CC)c1=O,0,1,51*,3,6%
c1cncc(-c2nc3ccccc3[nH]2)c1,-2,5,51*,-1,10%
O=C1NC(=O)/C(=C\c2ccc(Oc3cnccn3)cc2)S1,0,2,59*,4,10%
Oc1ccc(-c2nc3ncccn3c2Nc2ccc3c(c2)OCO3)cc1,53*,2,60*,-1,8%
